# Most compounds without a hit are left out; they make up all but 2.1% or so of the library.
# MsrA inhibitor: inhibitors of bovine MsrA; 360,000 tested, 0.75% active; purified bovine MsrA, absorbance read-out; AID 651718; inhibition, % at 15.5 µM; in the data active = inhibition above about 4.5%;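 also: 0% = vehicle wells with enzyme and 100% = reference inhibitor wells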
# PKA-R2B activ: activators of human PKA-R2B complex. activation, % at 11.4 µM. PKA-R2B holoenzyme dissociation, Cy5-IP20 fluorescence polarization; R2B truncated from residue 108, S112A mutant; 0% DMSO only, 100% 113 µM cGMP. P22694+P31323. AID 504700. 340,000 tested, 0.079% active;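 active = activation above a cutoff set at the mean over all compounds plus 3 SD, cut at about 18% in these data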;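 also: higher means more holoenzyme dissociation and a rise in polarization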
# Target sequence (P31323 whole entry, looked up, other chains not shown, the tested form may be a part): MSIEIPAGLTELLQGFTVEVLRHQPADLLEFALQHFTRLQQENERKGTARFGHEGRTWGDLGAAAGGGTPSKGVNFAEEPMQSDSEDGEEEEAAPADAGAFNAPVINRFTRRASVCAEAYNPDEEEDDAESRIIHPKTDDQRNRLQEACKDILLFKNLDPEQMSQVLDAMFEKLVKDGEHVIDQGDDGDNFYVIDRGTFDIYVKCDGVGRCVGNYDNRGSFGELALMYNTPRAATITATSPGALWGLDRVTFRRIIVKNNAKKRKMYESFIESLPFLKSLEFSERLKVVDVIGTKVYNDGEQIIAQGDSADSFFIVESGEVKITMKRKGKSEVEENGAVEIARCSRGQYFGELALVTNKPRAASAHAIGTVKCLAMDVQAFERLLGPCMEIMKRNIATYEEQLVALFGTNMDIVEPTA
# MsrA act: bovine methionine sulfoxide reductase A activation | purified bovine MsrA, absorbance read-out | activation, % at 10.6 µM | 360,000 tested, 0.3% active; in the data active = activation above about 7.5%;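 also: 0% = vehicle and 100% = reference activator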
# VIM-2 inhibitor: inhibitors of Pseudomonas aeruginosa VIM-2 metallo-beta-lactamase; purified VIM-2, nitrocefin hydrolysis, epi-absorbance fluorescence; inhibition, % at 5.6 µM; 290,000 tested, 0.89% active;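 active = inhibition above the mean of all tested compounds plus 3 SD, cutoff set per screening run, cut at about 7.5% in these data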;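 also: red hydrolysis product quenches plate fluorescence so inhibitors raise well fluorescence; 0% = enzyme with DMSO and 100% = DMSO without enzyme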
# PKA-R1A activ: PKA-R1A complex activation; activation, % at 11.4 µM; AID 504707; PKA-R1A dissociation, Cy5-IP20 fluorescence polarization; scaled: DMSO 0%, 113 µM cGMP 100%; 340,000 tested, 0.083% active; P00514+P68181;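 active = percent activation above the mean of all tested compounds plus 3 SD, cut at about 19% in these data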;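 also: higher means more PKAc released from R1A so a rise in polarization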
# IMP-1 inh: blocks Pseudomonas aeruginosa IMP-1 metallo-beta-lactamase | purified IMP-1, nitrocefin hydrolysis, epi-absorbance fluorescence | inhibition, % at 5.6 µM | 290,000 tested, 0.45% active;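 active = inhibition above the mean plus 3 SD of all compounds in the same screening run, cut at about 4.5% in these data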;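 also: 0% = IMP-1 with DMSO and 100% = DMSO wells lacking enzyme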
#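 System: purified IMP-1; amount: IMP-1 0.2 nM before substrate addition; compound: single dose, 5.6 µM; times: 25 °C, 15 min preincubation, 25 min reaction; signal: Epi-absorbance via hydrolysed-nitrocefin quenching of white-plate fluorescence, 480/530 nm, EDTA stop; benchmarks: DMSO with and without IMP-1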
# MsrA act confirm: bovine methionine sulfoxide reductase A activation confirmed. shares compounds with MsrA act. purified bovine MsrA, absorbance read-out. activation, % at 10.6 µM. 1,000 tested, 12% active. AID 602270; in the data active = activation above about 4%;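 also: enzyme coupled to thioredoxin and thioredoxin reductase with NADPH; 0% = vehicle wells and 100% = reference activator wells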
# * = called active by the depositor; / = no result shown.
SMILES,MsrA inhibitor,PKA-R2B activ,MsrA act,VIM-2 inhibitor,PKA-R1A activ,IMP-1 inh,MsrA act confirm
CC(NC(=O)CN1CCN(CC(=O)Nc2ccccc2Cl)CC1)c1ccc(Br)cc1 (stereo unspecified),-1,2,-1,/,8,/,/
Oc1c(Br)cc(Br)cc1CNc1ccc(F)cc1,0,0,8.9*,-1,3,-2,-1
Cn1ccnc1SCCC#N,0,11,-3,-3,1,-4,/
CC(C)c1nc(NCC2CCCO2)c(C#N)c2c1COC(C)(C)C2 (stereo unspecified),1,-2,10.0*,-1,-2,-2,0
COc1ccc2oc(=O)c(C(=O)NCCc3ccc(OC)c(OC)c3)cc2c1,-1,5,7.7*,-2,6,-3,2
CCc1noc(C)c1C(=O)N1CCN(S(=O)(=O)c2cccs2)CC1,-1,7,10.0*,/,-1,/,-1
OCCNCCSc1ccc(Cl)cc1,-1,-3,9.3*,-4,6,-3,0
CCCC/C(O)=C1\C(=O)CC(C)(C)CC1=Nc1ccccc1OC,-1,-1,8.7*,-2,-8,-3,0
CCOC(=O)/C(C#N)=C1/C=C(C)NC(c2ccccc2O)=N1,2,-6,-1,-1,3,-2,/
COc1ccc(NC(=O)CSCC(=O)Oc2c(OC)cccc2OC)cc1,2,3,-3,/,3,/,/
COc1ccc(/C=C/C(=O)N2CCN(c3ccccc3)CC2)cc1S(=O)(=O)N1CCOCC1,2,-1,8.8*,-2,-4,-1,2
O=C1/C(=C/c2ccc(O)cc2)SC(=S)N1CC1CCCO1 (stereo unspecified),2,-8,11*,1,2,1,-1
CC(=O)c1cccc(NC(=O)c2ccc([N+](=O)[O-])o2)c1,1,2,4,/,0,/,/
COC(=O)C1=C(C)N(Cc2ccccc2)C(=S)NC1c1ccc(Cl)cc1 (stereo unspecified),0,/,/,/,/,/,/
Cc1c(C#N)c(N=CN(C)C)c(C(=O)c2ccc(Br)cc2)n1-c1ccccc1,2,-4,1,-1,1,-3,/
Cc1cccc(C(=O)NCC(=O)N2CCN(c3ccccn3)CC2)c1,1,1,-6,/,-7,/,/
CC(C)CN(C(=O)CCNC(=O)c1ccccc1Cl)C1CCS(=O)(=O)C1 (stereo unspecified),1,-1,-10,/,-12,/,/
Cc1oc2ccc(O)cc2c1C(=O)c1ccc([N+](=O)[O-])cc1,1,-5,-3,-1,-4,-1,/
CCOC(=O)C1CCN(C2=NC(=O)/C(=C/c3ccc(OC)c(OC)c3)S2)CC1,3,-2,-9,-2,1,-3,/
FC(F)(F)c1cccc(-c2nc3nc(Cl)c(Cl)nc3[nH]2)c1,/,-14,12*,0,-2,-1,-4
Cc1nnc(SCCC#N)n(CCC#N)c1=O,0,12,9.2*,0,-11,-1,-2
COc1cccc(-c2cnc(C(O)c3cc(Cl)cc(Cl)c3)[nH]2)c1 (stereo unspecified),0,/,-3,/,/,/,/
CS(=O)(=O)c1cc([N+](=O)[O-])c(Sc2nc3ccccc3[nH]2)c([N+](=O)[O-])c1,-1,-1,8.0*,-6,-1,-5,10*
Cn1nnnc1SCC(=O)N1CCc2ccccc21,0,4,17*,0,0,1,-3
Cc1ccc(S(=O)(=O)N(C)CC(=O)NCC(c2ccco2)N(C)C)cc1 (stereo unspecified),1,13,-2,/,0,/,/
COC(=O)c1ccc(/C=C2/SC(=S)N(CCC(=O)NCCCN3CCOCC3)C2=O)cc1,1,-1,8.1*,0,-2,0,-3
COc1ccc(Cc2c(-c3ccc(OC)c(OC)c3)nc3ccc(C)cn23)c(C)c1,1,/,13*,/,/,/,-1
Cc1cc(C(F)(F)F)n2nc(C)c(-c3ccc(Cl)cc3)c2n1,-1,-5,16*,-4,-5,-1,0
